Bioassay records deposited in PubChem BioAssay by several laboratories.
Sampled rows, rich in hits. Any-hit rate of the full collection: about 5.4%.
HePTP inh: inhibitors of human HePTP phosphatase, primary screen, biochemical, absorbance, leukemia target; Tyrosine-protein phosphatase non-receptor type 7 (Homo sapiens), P35236; recombinant HePTP phosphatase activity, OD absorbance; inhibition, % at 20 µM; actives 0.64% (n = 110,000); AID 521, 2006; in the data active means inhibition above about 50%
PLAP act: PLAP enzyme activators, biochemical, luminescence, HTS; actives 1.2% (n = 96,000); activation fold at 20 µM; AID 696, 2007; purified PLAP enzyme, luminescent substrate read-out; stronger effect = higher value; in the data active means activation fold above about 2
Target sequence (P05187 whole entry, looked up): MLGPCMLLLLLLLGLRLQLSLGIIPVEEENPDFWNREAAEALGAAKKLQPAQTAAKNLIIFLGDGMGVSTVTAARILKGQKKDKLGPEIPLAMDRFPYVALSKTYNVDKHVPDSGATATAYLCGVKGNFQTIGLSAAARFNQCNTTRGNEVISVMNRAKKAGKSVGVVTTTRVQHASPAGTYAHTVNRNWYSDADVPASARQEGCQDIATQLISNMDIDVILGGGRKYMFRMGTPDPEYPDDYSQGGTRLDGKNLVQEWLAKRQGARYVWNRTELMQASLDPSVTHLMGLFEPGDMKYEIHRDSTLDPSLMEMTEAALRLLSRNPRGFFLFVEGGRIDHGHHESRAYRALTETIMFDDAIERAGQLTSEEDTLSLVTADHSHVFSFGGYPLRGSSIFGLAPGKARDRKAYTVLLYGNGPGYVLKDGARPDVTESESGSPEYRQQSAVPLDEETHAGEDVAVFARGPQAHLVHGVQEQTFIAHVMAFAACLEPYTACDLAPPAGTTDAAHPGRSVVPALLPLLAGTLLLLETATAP
PostGolgi yeast: phenotypic screen on post-Golgi transport, primary screen. post-Golgi transport phenotypic cell assay. inhibition, % at 10 µM. actives 0.9% (n = 98,000). AID 739, 2007;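 further: yeast cells grown in 1536-well plates; yeast grown about 18 h at 30C before absorbance read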
Ecoli WT expand: growth inhibitors of wild-type E. coli, primary screen, strain BW25113, expanded library, OD600 | OD600 absorbance | growth inhibition, % at 100 µM | actives 0.15% (n = 98,000) | AID 710, 2007;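 active means growth inhibition above about 50% at one test dose, limit read from the data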;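 further: growth measured after 20 h incubation at 37 °C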
tolC growth inh: growth inhibitors of E. coli tolC mutant, primary screen, strain BW25113 ΔtolC::kan, 384-well | actives 2.2% (n = 65,000) | growth inhibition, % at 10 µM (by protocol) | OD615;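 active means growth inhibition at or above a cutoff equal to the mean over every tested compound plus 3 SD, cut at about 60% in these data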;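 further: growth measured after 20 h incubation at 37 °C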
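System: E. coli ΔtolC::kan strain BW25113; Buffer or medium: LB broth supplemented with 50 µg/mL kanamycin; Compound: 10 µM final, single dose; Incubation: bacterial growth with compound for 20 h at 37 °C; Signal: A615 absorbance measurement; Evaluation: growth inhibition in percent.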
PostGolgi ctrl: growth inhibition of yeast control strain, primary screen, counter-screen for post-Golgi transport modulator project. efflux-deficient yeast background strain, growth absorbance A615, 16 h. actives 5% (n = 98,000). AID 738, 2007. inhibition, % at 10 µM
Numbers stand for hits; i = inactive; nt = no result given. Unless noted, no stated cut-off is given here; in the data, active means inhibition above about 30%; inactive means the rest.

SMILES | HePTP inh | PLAP act | PostGolgi yeast | Ecoli WT expand | tolC growth inh | PostGolgi ctrl
Cc1cc(C)nc(NC(=O)CSc2nc3cc(Cl)ccc3s2)n1 | nt | i | i | i | nt | 36
C=C(C)Cn1c(Sc2nc3ccccc3[nH]2)nc2c1c(=O)[nH]c(=O)n2C | i | 2.1 | i | i | i | i
O=C1NC(=O)N(c2ccccc2)C(=O)C1C(c1ccccc1)c1ccccc1 (stereo not given) | i | nt | nt | nt | nt | nt
Cc1ccc2c(Cl)c(C(=O)Nc3ncccc3Cl)sc2c1 | i | nt | nt | nt | nt | nt
CC(C)CC(c1nnnn1CC1CCCO1)N1CCN(c2cccc(Cl)c2)CC1 (stereo not given) | i | nt | i | i | i | 33.7
Cn1c(Cc2cccs2)nnc1SCc1nc2ccccc2[nH]1 | i | 2 | i | i | i | i
CN(C)CCNc1oc(COc2ccc(Cl)cc2Cl)nc1C#N | nt | 2 | i | i | nt | i
Cc1ccc(C(=O)Nc2ccc(C(=O)/C=C/c3cccnc3)cc2)cc1 | i | nt | nt | nt | nt | nt
CCOC(=O)c1oc2cc(O)ccc2c(=O)c1-c1ccc(OC)cc1 | nt | i | i | i | nt | i
CCOC(=O)C1=C(C)N=c2s/c(=C\c3ccccc3F)c(=O)n2C1c1ccc(OC)cc1 (stereo not given) | i | nt | nt | nt | nt | nt
O=S(=O)(Nc1nnc(-c2ccccc2)s1)c1ccc(Cl)cc1 | i | i | i | i | 87.4 | i
O=C(Nc1c[nH]c(=O)[nH]c1=O)c1ccc(Cl)c(Cl)c1 | i | nt | nt | nt | nt | nt
Cc1cc(C)cc(N2C(=O)CC(n3ccnc3)C2=O)c1 (stereo not given) | i | i | i | i | i | 31.8
COCCNC(=O)c1cnn2c(C(F)(F)F)cc(-c3ccco3)nc12 | i | nt | nt | nt | nt | nt
COc1ccc(-c2nc(-c3ccccc3)c(-c3cc([N+](=O)[O-])ccc3C)[nH]2)cc1O | nt | i | i | i | nt | 31.4
O=C(Nc1ccc2c(c1)OCCO2)c1cc(-n2cnnc2)ccc1Cl | i | i | i | i | i | i
OC(CN1CCCCC1)c1ccc2c(c1)OCCCO2 (stereo not given) | i | nt | nt | nt | nt | nt
O/C(=C\c1nc2ccccc2nc1/C=C(/O)c1ccccc1)c1ccccc1 | i | nt | nt | nt | nt | nt
Cc1cc(N2CCOCC2)nc(SCc2ccc(Cl)cc2Cl)n1 | nt | i | i | i | nt | 42
C=CCNC(=O)/C(=C\C=C\C)NC(=O)c1ccccc1 | i | nt | nt | nt | nt | nt
Cc1cc(C(=O)CSc2n[nH]c(-c3ccccc3F)n2)c(C)n1Cc1cccs1 | nt | i | i | i | nt | 33
Cn1c2c(c(=O)n(C)c1=O)C(C(F)(F)F)(C(F)(F)F)N=C(c1ccc(Cl)cc1)N2 | nt | i | 47 | i | nt | 68
Cc1ccc(C(=O)Nc2ccc(Br)c(C(F)(F)F)c2)cc1 | nt | i | 35.6 | i | nt | i
CCCCCCn1c(N2CCC(C)CC2)nc2c1c(=O)[nH]c(=O)n2C | i | i | i | i | i | 34
CCCCCCCOC(=O)C1=C(C)Nc2ncnn2C1c1cccs1 (stereo not given) | nt | i | i | i | nt | i
SMILES | HePTP inh | PLAP act | PostGolgi yeast | Ecoli WT expand | tolC growth inh | PostGolgi ctrl
CC(=O)N1CCN(c2ccc(NC(=O)COc3ccc(Cl)cc3Cl)cc2)CC1 | i | i | i | i | i | i
Cc1ccc(-n2nnnc2SCc2nnc(-c3ccccc3Br)o2)c(C)c1 | i | i | i | i | i | 47.0
CCn1nc(C(=O)OCC(=O)c2cc(C)n(Cc3cccs3)c2C)c2ccccc2c1=O | i | i | i | i | i | 42
FC(F)(F)c1cc(C(F)(F)F)c2ccc(Oc3ccccc3)nc2n1 | nt | i | i | i | nt | i
Cc1ccccc1OCC(=O)Nc1ccc(F)cc1F | i | nt | nt | nt | nt | nt
Cc1ccc(N2C(=O)C3C(C2=O)C3(c2ccccc2)c2ccccc2)c(C)c1 (stereo not given) | i | nt | nt | nt | nt | nt
CC(C)Cn1c(=O)c(C(=O)NCc2ccccn2)c(O)c2ccccc21 | i | i | i | i | i | 31
O=C(O)c1cccc2c(Br)ccc(C(=O)O)c12 | i | nt | nt | nt | nt | nt
Cc1cc(NC(=O)c2ccc(C)c([N+](=O)[O-])c2)ccc1Br | i | nt | nt | nt | nt | nt
CCCCCn1c(CN2CCN(c3cccc(Cl)c3)CC2)nc2c1c(=O)n(C)c(=O)n2C | i | i | nt | nt | 62 | nt
COc1ccc(/C=N/NC(=O)c2cc(-c3ccccc3OC)nc3ccccc23)cc1COC(C)=O | nt | i | i | i | nt | i
CCc1cc(C(=O)Cc2ccc(F)cc2)c(O)cc1O | i | nt | nt | nt | 90.9 | nt
O=C(Nc1sc2c(c1C(=O)O)CCC2)c1cccs1 | i | i | i | i | 76 | i
CCOc1cc(CNCCO)cc(Br)c1OCc1ccc(Cl)cc1Cl | nt | i | i | 80.0 | nt | 90.0
Cc1ccc2[nH]c3c(N4CCOCC4)ncnc3c2c1 | i | i | i | i | i | i
COc1ccc(NC(=O)/C(Cl)=C(/Cl)S(=O)(=O)Cc2ccccc2)cn1 | nt | i | i | i | nt | 78.4
O=[N+]([O-])c1cccc(N/N=C/c2ccc3c(c2)OCO3)c1 | i | nt | nt | nt | nt | nt
Cc1ccc(C)c(NC(=O)c2cc3ccccc3oc2=O)c1 | i | nt | nt | nt | nt | nt
O=C1CCCN1CCCNc1ncnc2c1cnn2-c1ccc(Cl)cc1 | i | i | i | i | i | 38
Cc1ccc(C(=O)CSc2nnc(CNc3ccc(C)cc3C)n2Cc2ccco2)cc1 | i | i | i | i | i | 40
O=c1[nH]c(=S)[nH]c2sc3c(c12)CCc1ccccc1-3 | i | nt | nt | nt | nt | nt
Nc1ncncc1-c1ccc([N+](=O)[O-])cc1 | nt | i | i | 78.0 | nt | i
O=C(NC1CC2CCC1C2)C1COc2ccccc2O1 (stereo not given) | i | i | i | i | i | 31.3
COc1cccc(-c2nc(NCC3CCCO3)c3ccccc3n2)c1O (stereo not given) | i | nt | i | i | i | 43
CC(NC(=O)/C(CCCC#N)=N/O)c1ccccc1 (stereo not given) | i | nt | nt | nt | nt | nt
SMILES | HePTP inh | PLAP act | PostGolgi yeast | Ecoli WT expand | tolC growth inh | PostGolgi ctrl
CSCC[C@@H](Nc1nc(-c2ccccc2)nc2c1oc1ccccc12)C(=O)O | i | i | i | i | i | i
CCc1cc2c(=O)c(Oc3ccccc3F)c(C)oc2c(CN(C)C)c1O | i | i | 51 | i | i | i
COc1ccc(C2C(C#N)=C3NC(=O)c4c(sc5c4CCCCC5)N3C3=C2C(=O)CC(C)(C)C3)cc1 (stereo not given) | nt | i | i | i | nt | 36
Cc1cccc(OCC(=O)NNC(=O)CSc2ncc(C#N)c(N)n2)c1 | nt | 2 | i | i | nt | i
CCCCCn1c(Sc2nc3ccccc3s2)nc2c1c(=O)[nH]c(=O)n2C | i | i | i | i | i | 35
CN(c1cccc(NC(=O)CN2C(=O)c3ccccc3S2(=O)=O)c1)S(C)(=O)=O | nt | i | i | i | i | 33
N/C(=N/c1nc2ccccc2o1)NC(=O)Cc1ccccc1 | i | nt | nt | nt | nt | nt
CCCCCCCCOC(=O)C1=C(C)Nc2nnnn2C1c1cccs1 (stereo not given) | nt | i | i | i | nt | 79
CCOC(=O)c1oc2cc(O)c(CC)cc2c(=O)c1-c1ccc2c(c1)OCCO2 | i | i | i | i | i | 30
O=C(Nc1ccccc1C(=O)N1CCOCC1)c1ccccc1Cl | i | nt | nt | nt | nt | nt
COCCOC(=O)C1=C(C)NC(=O)NC1c1ccc(OCC(N)=O)cc1 (stereo not given) | i | nt | nt | nt | nt | nt
CCC(=O)N1CCN(c2ccc([N+](=O)[O-])cc2)CC1 | i | nt | nt | nt | nt | nt
